Laboratory results as given in ChEMBL document CHEMBL1130381, “Synthesis and evaluation of trimetoquinol derivatives: novel thromboxane A2/prostaglandin H2 antagonists with diminished beta-adrenergic agonist activity” (J Med Chem, 1997).

How the values were obtained:
Thromboxane A2 receptor = molecular target: T1, Thromboxane A2 receptor (Homo sapiens, UniProt P21731); test: Inhibitory concentration against radioligand [3H]SQ-29,548 (5 nM) binding to TP receptors in human platelets
T1 sequence (P21731 whole entry): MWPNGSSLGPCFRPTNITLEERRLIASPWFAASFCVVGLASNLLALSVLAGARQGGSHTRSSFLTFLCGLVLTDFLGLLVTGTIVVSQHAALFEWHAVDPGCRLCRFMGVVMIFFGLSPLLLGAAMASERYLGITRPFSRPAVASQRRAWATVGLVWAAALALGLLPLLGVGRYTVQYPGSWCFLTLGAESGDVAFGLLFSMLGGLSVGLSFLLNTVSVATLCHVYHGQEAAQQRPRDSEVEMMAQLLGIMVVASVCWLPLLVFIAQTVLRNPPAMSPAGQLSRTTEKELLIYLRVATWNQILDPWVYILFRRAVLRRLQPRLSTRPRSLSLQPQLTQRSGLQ

Homo sapiens [1] = species on record: Homo sapiens; test: Potency ratio of human platelet aggregation; assay type: functional
Homo sapiens [2] = species on record: Homo sapiens; test: Inhibitory activity against U-46,619-induced (1 uM) human platelet activation (aggregation); assay type: functional
Procedure, shortened: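 Human platelet-rich plasma from volunteers free of medication for at least 10 days, with aspirin (1 mM) to block endogenous prostaglandins. Drug and aspirin preincubated 1 min, then U46619 (0.3–1 μM, minimum concentration giving maximal aggregation) added. Turbidometric aggregation monitored for 4 min. IC50 read graphically from percent response versus log concentration plots, reported as pIC50.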

Homo sapiens [3] = species on record: Homo sapiens; test: Inhibitory activity against U-46,619-induced (1 uM) human platelet activation (Serotonin secretion); assay type: functional
Procedure, shortened: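 Aspirin (1 mM) plus drug for 1 min, then U46619 (0.3–1 μM). Supernatant counted by liquid scintillation. Percent secretion = (sample − unstimulated background cpm)/(total − background cpm) × 100. IC50 taken graphically from log concentration–response plots, given as pIC50.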

[4] = molecular target: Beta-2 adrenergic receptor (Cavia porcellus) (UniProt Q8K4Z4)
Sequence of Beta-2 adrenergic receptor (Cavia porcellus) (Q8K4Z4 whole entry, looked up): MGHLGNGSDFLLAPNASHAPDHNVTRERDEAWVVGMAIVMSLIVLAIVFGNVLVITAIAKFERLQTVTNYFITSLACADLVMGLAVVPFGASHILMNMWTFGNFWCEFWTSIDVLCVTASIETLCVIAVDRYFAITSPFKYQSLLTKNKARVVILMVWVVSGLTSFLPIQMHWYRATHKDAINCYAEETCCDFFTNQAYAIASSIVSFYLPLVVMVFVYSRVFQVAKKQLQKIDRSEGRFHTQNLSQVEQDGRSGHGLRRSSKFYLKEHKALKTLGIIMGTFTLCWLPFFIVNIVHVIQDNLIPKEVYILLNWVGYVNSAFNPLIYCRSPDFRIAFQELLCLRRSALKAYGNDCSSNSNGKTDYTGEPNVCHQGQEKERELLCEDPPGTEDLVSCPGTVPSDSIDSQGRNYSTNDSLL

[5] = molecular target: Beta-1 adrenergic receptor (Cavia porcellus) (UniProt B0FL73); conditions: Cardiac atrium
Sequence of Beta-1 adrenergic receptor (Cavia porcellus) (B0FL73 1-467): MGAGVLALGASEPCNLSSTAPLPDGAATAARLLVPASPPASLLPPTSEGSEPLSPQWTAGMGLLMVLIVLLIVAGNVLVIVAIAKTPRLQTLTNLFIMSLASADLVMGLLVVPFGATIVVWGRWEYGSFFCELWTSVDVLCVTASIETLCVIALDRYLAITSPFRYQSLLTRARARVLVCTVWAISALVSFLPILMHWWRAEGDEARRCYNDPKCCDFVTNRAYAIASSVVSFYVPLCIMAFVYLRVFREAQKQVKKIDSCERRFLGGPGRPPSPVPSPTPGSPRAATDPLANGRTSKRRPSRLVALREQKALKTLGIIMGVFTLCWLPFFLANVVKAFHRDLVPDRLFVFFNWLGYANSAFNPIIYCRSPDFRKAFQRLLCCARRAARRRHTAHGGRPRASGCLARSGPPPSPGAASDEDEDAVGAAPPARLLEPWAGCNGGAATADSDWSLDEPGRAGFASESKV

SMILES | IC50 (Thromboxane A2 receptor) | Ki (Thromboxane A2 receptor) | IC50 (Homo sapiens [2]) | IC50 (Homo sapiens [3]) | pD2 [4] | pD2 [5] | Potency ratio (Homo sapiens [1])
COc1cc(N=C2NCCc3cc(O)c(O)cc32)cc(OC)c1OC | 275 µM | 120 µM | – | – | – | – | –
COc1cc(CC2NCCc3cc(O)c(O)cc32)cc(I)c1OC (configuration not stated) | – | – | – | – | – | – | 1.12
COc1cc(CC2c3cc(O)c(O)cc3CCN2CCc2ccccc2)cc(OC)c1OC (configuration not stated) | 41.7 µM | 16.2 µM | 38 µM | 34.7 µM | 4.64 | 4.62 | 0.0302
COc1cc(CC2c3cc(O)c(O)cc3CCN2Cc2ccccc2)cc(OC)c1OC (configuration not stated) | – | – | – | – | – | – | 0.0331
COc1cc(NC2=NCCc3cc(O)c(O)cc32)cc(OC)c1OC | – | – | 200 µM | 204 µM | 3.95 | – | 0.00575
COc1cc(C[C@@H]2NCCc3cc(O)c(O)cc32)cc(OC)c1OC [TRETOQUINOL] | – | – | 1.15 µM | 1.32 µM | 7.26 | 7.36 | –

The next lines start with results.

IC50 (Thromboxane A2 receptor) | Ki (Thromboxane A2 receptor) | IC50 (Homo sapiens [2]) | IC50 (Homo sapiens [3]) | pD2 [4] | pD2 [5] | SMILES | Potency ratio (Homo sapiens [1])
89.1 µM | 34.7 µM | 129 µM | 145 µM | 6.75 | 6.21 | Nc1ccc(CC2NCCc3cc(O)c(O)cc32)cc1 (configuration not stated) | –
25.1 µM | 9.55 µM | 44.7 µM | 60.3 µM | 7.49 | 7.26 | O=[N+]([O-])c1ccc(CC2NCCc3cc(O)c(O)cc32)cc1 (configuration not stated) | –
0.871 µM | 0.339 µM | 1.26 µM | 1.12 µM | 6.55 | 5.91 | O=[N+]([O-])c1cc(CC2NCCc3cc(O)c(O)cc32)ccc1O (configuration not stated) | –
